Measurements taken from ChEMBL document CHEMBL4152190, “Microwave-assisted one-pot synthesis of new phenanthrene fused-tetrahydrodibenzo-acridinones as potential cytotoxic and apoptosis inducing agents” (Eur J Med Chem, 2018).

Experiments:
[1] = test system: HEK-293T; test: Cytotoxicity against human HEK293T cells after 48 hrs by MTT assay; assay type: cell-based
Outline: (§1)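 ATCC lines grown in DMEM or RPMI with 10% FBS and antibiotic-antimycotic, 37 °C, 5% CO2. Seeded at 3×10^4 cells/well, 24 h before dosing with vehicle (DMSO) controls. […] Cisplatin as reference.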

[2] = test system: HeLa; test: Cytotoxicity against human HeLa cells after 48 hrs by MTT assay; assay type: functional, cell-based; outline: as §1
[3] = test system: SK-OV-3; test: Cytotoxicity against human SKOV3 cells after 48 hrs by MTT assay; assay type: functional, cell-based; conditions: SK-OV-3, 48 h; outline: as §1
[4] = test system: PC-3; test: Cytotoxicity against human PC3 cells after 48 hrs by MTT assay; assay type: functional, cell-based; conditions: PC-3, 48 h; outline: as §1
[5] = test system: HT-1080; test: Cytotoxicity against human HT1080 cells after 48 hrs by MTT assay; assay type: functional, cell-based; conditions: HT-1080, 48 h; outline: as §1

COc1cc2c3c(c4cc(OC)c(OC)cc4c2cc1OC)C(c1ccc(Br)cc1)C1=C(CC(C)(C)CC1=O)N3 (stereo not given) was tested, and the IC50 [1] was 36.3 µM, the IC50 [2] was 31.6 µM and the IC50 [3] was 15.5 µM. For the same compound, the IC50 [4] was 12.4 µM and the IC50 [5] was 11.6 µM.

COc1cc(C2C3=C(CC(C)(C)CC3=O)Nc3c2c2cc(OC)c(OC)cc2c2cc(OC)c(OC)cc32)ccc1O (stereo not given) was tested, and the IC50 [1] was over 50 µM, the IC50 [2] was 11.7 µM and the IC50 [3] was 13.6 µM. For the same compound, the IC50 [4] was 23.8 µM and the IC50 [5] was 9.83 µM.

Work on COc1cc2c3c(c4cc(OC)c(OC)cc4c2cc1OC)C(c1sccc1C)C1=C(CC(C)(C)CC1=O)N3 (stereo not given) yielded an IC50 [1] of 33.5 µM, an IC50 [2] of 3.7 µM and an IC50 [3] of 2.89 µM. It also gave an IC50 [4] of 21.6 µM and an IC50 [5] of 8.85 µM.

With COc1ccc(C2C3=C(CC(C)(C)CC3=O)Nc3c2c2cc(OC)c(OC)cc2c2cc(OC)c(OC)cc32)cc1OC (stereo not given) the IC50 [1] was 43.5 µM, the IC50 [2] was 28.1 µM and the IC50 [3] was 13.7 µM. For the same compound, the IC50 [4] was 17.6 µM and the IC50 [5] was 21.3 µM.

For COc1cc2c3c(c4cc(OC)c(OC)cc4c2cc1OC)C(c1cc(OC)c(O)c(OC)c1)C1=C(CC(C)(C)CC1=O)N3 (stereo not given), the IC50 [1] was over 50 µM, the IC50 [2] was 9.42 µM and the IC50 [3] was 6.5 µM. It also gave an IC50 [4] of 6.84 µM and an IC50 [5] of 7.64 µM.

In the case of COc1cc2c3c(c4cc(OC)c(OC)cc4c2cc1OC)C(c1ccc2c(c1)OCO2)C1=C(CC(C)(C)CC1=O)N3 (stereo not given), the IC50 [1] is reported as 24.6 µM, the IC50 [2] is reported as 1.35 µM and the IC50 [3] is reported as 4.66 µM. For the same compound, the IC50 [4] was 7.7 µM and the IC50 [5] was 4.32 µM.

Compound COc1cc2c3c(c4cc(OC)c(OC)cc4c2cc1OC)C(c1cccs1)C1=C(CCCC1=O)N3 (stereo not given) has an IC50 [1] of 15.5 µM, an IC50 [2] of 2.46 µM and an IC50 [3] of 2.35 µM. It also gave an IC50 [4] of 5.89 µM and an IC50 [5] of 3.78 µM.

COc1cc2c3c(c4cc(OC)c(OC)cc4c2cc1OC)C(c1ccc(C(F)(F)F)cc1)C1=C(CC(C)(C)CC1=O)N3 (stereo not given) was tested, and the IC50 [1] was 35.7 µM, the IC50 [2] was over 50 µM and the IC50 [3] was 18.6 µM. For the same compound, the IC50 [4] was 31.4 µM and the IC50 [5] was 15.6 µM.

COc1cc2c3c(c4cc(OC)c(OC)cc4c2cc1OC)C(c1cccs1)C1=C(CC(C)(C)CC1=O)N3 (stereo not given) showed an IC50 [1] of 18.9 µM, an IC50 [2] of 2.28 µM and an IC50 [3] of 1.6 µM. It also gave an IC50 [4] of 7.1 µM and an IC50 [5] of 5.87 µM.
